In series [1] the target is C-C chemokine receptor type 5 (Homo sapiens) (UniProt P51681). As to the kind of experiment: Inhibition of CCR5 in human TZM-bl cells infected with HIV1 Bal R5 assessed as antiviral activity by measuring reduction in viral infection at 50 uM pre-incubated with cells followed by viral infection measured after 3 days by luciferase reporter gene assay. In kind it is functional, cell-based. The method, boiled down: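 TZM-bl cells were plated, and medium was replaced after 12 h with compound at 50μM in duplicate wells. HIV-1 Bal (R5) at 200TCID50 was added with DEAE at 10μg/mL final. Plates were incubated 3 days at 37°C, 5% CO2. Luciferase substrate in lysis buffer reacted 2 min at room temperature, protected from light. Inhibition % was taken as the decrease in signal relative to virus control, as the mean of two wells.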
In general terms: Reporter assays use an easily measured gene product as a stand-in for the process of interest.

Series [2] is described as follows: Cytotoxicity against human TZM-bl cells assessed as reduction in cell viability after 2 days by CCK-8 assay. It counts as cell-based. The method, boiled down:
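TZM-bl cells seeded at 1×10^5 cells/mL and exposed to compound at 1000, 200, 40, 8 and 1.6µM, dissolved in DMSO cell freezing medium. Cells kept at 37°C, 5% CO2, in triplicate wells, with a medium-only control. After 2 days, CCK-8 was added for 3–4 h and A450 was read. Survival % = A450 treated/control ×100. CC50 is the concentration giving 50% cytotoxicity.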

Series [3] concerns the target Human immunodeficiency virus type 1 integrase (Human immunodeficiency virus 1, UniProt Q7ZJM1). Put plainly: Binding affinity to HIV1 integrase by surface plasma resonance method. A digest of the protocol:
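IN protein amine-coupled to a CM5 sensor chip (~10000RU) on a Biacore T200. Runs at 25°C in PBST running buffer, flow 30μL/min. Compounds were injected at graded concentrations (200μM, 100μM, 50μM, 25μM, 12.5μM, etc.). Sensorgrams were solvent-corrected and reference flow cell subtracted. KD came from a 1:1 kinetic binding fit.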

This is an account of results in ChEMBL document CHEMBL4184128, “Design, synthesis and biological evaluation of (E)-3,4-dihydroxystyryl 4-acylaminophenethyl sulfone, sulfoxide derivatives as dual inhibitors of HIV-1 CCR5 and integrase” (Bioorg Med Chem, 2017).

Sequence of Human immunodeficiency virus type 1 integrase (Q7ZJM1 whole entry): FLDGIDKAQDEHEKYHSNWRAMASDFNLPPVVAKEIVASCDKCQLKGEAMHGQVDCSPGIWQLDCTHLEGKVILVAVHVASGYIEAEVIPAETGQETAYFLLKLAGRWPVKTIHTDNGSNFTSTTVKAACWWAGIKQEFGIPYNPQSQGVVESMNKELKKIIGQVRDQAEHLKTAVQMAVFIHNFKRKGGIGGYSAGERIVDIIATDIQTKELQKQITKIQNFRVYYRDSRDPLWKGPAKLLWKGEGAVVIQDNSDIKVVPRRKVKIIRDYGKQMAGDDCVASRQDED
Sequence of C-C chemokine receptor type 5 (Homo sapiens) (P51681 whole entry, looked up): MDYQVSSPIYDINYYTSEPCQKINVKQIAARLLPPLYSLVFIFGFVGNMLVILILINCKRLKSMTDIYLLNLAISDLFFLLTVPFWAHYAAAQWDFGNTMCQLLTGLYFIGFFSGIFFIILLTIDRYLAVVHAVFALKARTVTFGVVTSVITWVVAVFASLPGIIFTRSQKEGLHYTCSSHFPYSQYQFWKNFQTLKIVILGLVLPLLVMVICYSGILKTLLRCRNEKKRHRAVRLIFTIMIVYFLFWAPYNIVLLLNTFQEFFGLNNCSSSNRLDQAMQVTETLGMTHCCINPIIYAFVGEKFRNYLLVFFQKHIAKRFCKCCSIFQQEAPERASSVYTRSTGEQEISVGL

On to `O=C(Nc1ccc(CC[S+]([O-])/C=C/c2ccc(O)c(O)c2)cc1)C12CC3CC(CC(C3)C1)C2` (centres undefined), for which the inhibition in series [1] came out at 64.7%. `O=C(Nc1ccc(CCS(=O)(=O)/C=C/c2ccc(O)c(O)c2)cc1)c1ccc(F)cc1`: the CC50 at 48 h in series [2] was more than 1000 µM. In series [1], the inhibition was less than 20%. Regarding `O=C(Nc1ccc(CC[S+]([O-])/C=C/c2ccc(O)c(O)c2)cc1)c1ccccc1` (centres undefined), the cytotoxic concentration (CC50) at 48 h in series [2] was determined as 157 µM. Besides, in series [1], the inhibition came to 68.4%. Binding in series [3] was characterised by a dissociation constant (Kd) of 142 µM.

Take `Cc1ccc(C(=O)Nc2ccc(CCS(=O)(=O)/C=C/c3ccc(O)c(O)c3)cc2)cc1`: in series [2], the CC50 at 48 h worked out at 168 µM. Besides, the inhibition in series [1] was less than 20%. For `CC(=O)Oc1ccc(/C=C/S(=O)(=O)CCc2ccc(NC(=O)C3CCCCC3)cc2)cc1OC(C)=O`, in that order: 169 µM and less than 20%. For `O=C(Nc1ccc(CC[S+]([O-])/C=C/c2ccc(O)c(O)c2)cc1)c1ccc(F)cc1` (centres undefined), in that order: 127 µM and 64.6%.

Take `Cc1nnc(C(C)C)n1[C@@H]1C[C@H]2CC[C@@H](C1)N2CC[C@H](NC(=O)C1CCC(F)(F)CC1)c1ccccc1` [MARAVIROC]: in series [2], the CC50 at 48 h was more than 1000 µM. Regarding `COc1ccc(C(=O)Nc2ccc(CCS(=O)(=O)/C=C/c3ccc(O)c(O)c3)cc2)cc1`, the cytotoxic concentration (CC50) at 48 h in series [2] was more than 1000 µM. Also, the inhibition in series [1] was less than 20%. For `O=C(Cc1cccs1)Nc1ccc(CCS(=O)(=O)/C=C/c2ccc(O)c(O)c2)cc1`, in that order: 569 µM and less than 20%. `CC(=O)Oc1ccc(/C=C/S(=O)(=O)CCc2ccc(NC(=O)C34CC5CC(CC(C5)C3)C4)cc2)cc1OC(C)=O`: in series [2], the CC50 at 48 h stood at 182 µM. The inhibition in series [1] came to 23.7%. In the case of `CC(=O)Oc1ccc(/C=C/S(=O)(=O)CCc2ccc(NC(=O)c3cc(F)cc(F)c3)cc2)cc1OC(C)=O`, the CC50 at 48 h in series [2] amounted to 225 µM. Further, in series [1], the inhibition was less than 20%. For `O=C(Nc1ccc(CCS(=O)(=O)/C=C/c2ccc(O)c(O)c2)cc1)c1ccc([N+](=O)[O-])cc1`, the CC50 at 48 h in series [2] was found to be 483 µM. Moreover, the inhibition in series [1] was 23.4%. Regarding `O=C(Nc1ccc(CCS(=O)(=O)/C=C/c2ccc(O)c(O)c2)cc1)C1CCCCC1`, in series [2], the CC50 at 48 h was 638 µM. Also, in series [1], the inhibition was 45.9%. In series [3], this molecule showed a dissociation constant (Kd) of 115 µM.

Regarding `CC(=O)Oc1ccc(/C=C/S(=O)(=O)CCc2ccc(NC(=O)c3ccccc3)cc2)cc1OC(C)=O`, the CC50 at 48 h in series [2] was determined as 108 µM. In addition, in series [1], the inhibition is less than 20%. The affinity in series [3], expressed as Kd, was 207 µM. The corresponding values for `O=C(Nc1ccc(CCS(=O)(=O)/C=C/c2ccc(O)c(O)c2)cc1)c1ccccc1` are 238 µM, less than 20% and 160 µM.

For `CC(=O)Oc1ccc(/C=C/S(=O)(=O)CCc2ccc(NC(=O)c3ccc(F)cc3)cc2)cc1OC(C)=O`, the CC50 at 48 h in series [2] came out at 162 µM. Besides, the inhibition in series [1] was determined as 26.2%. The corresponding values for `CC(=O)Oc1ccc(/C=C/S(=O)(=O)CCc2ccc(NC(=O)c3ccc([N+](=O)[O-])cc3)cc2)cc1OC(C)=O` are 160 µM and 52.2%.

Take `O=C(Nc1ccc(CC[S+]([O-])/C=C/c2ccc(O)c(O)c2)cc1)c1cc(F)cc(F)c1` (centres undefined): in series [1], the inhibition was 41.8%. As to `CC(=O)Oc1ccc(/C=C/S(=O)(=O)CCc2ccc(NC(=O)c3ccc(C)cc3)cc2)cc1OC(C)=O`, in series [2], the CC50 at 48 h is 177 µM. The inhibition in series [1] was less than 20%. Consider `O=C(Nc1ccc(CC[S+]([O-])/C=C/c2ccc(O)c(O)c2)cc1)C1CCCCC1` (centres undefined), for which the inhibition in series [1] was 52.7%. On the same count and under the same terms, to `COc1ccc(C(=O)Nc2ccc(CC[S+]([O-])/C=C/c3ccc(O)c(O)c3)cc2)cc1` (centres undefined) belongs 34.1%. Take `COc1ccc(C(=O)Nc2ccc(CCS(=O)(=O)/C=C/c3ccc(OC(C)=O)c(OC(C)=O)c3)cc2)cc1`: the CC50 at 48 h in series [2] came to 858 µM. For the same molecule, in series [1], the inhibition is less than 20%. In the case of `CC(=O)Oc1ccc(/C=C/S(=O)(=O)CCc2ccc(NC(=O)Cc3cccs3)cc2)cc1OC(C)=O`, the CC50 at 48 h in series [2] was determined as 161 µM. Also, the inhibition in series [1] amounted to 23%. The corresponding values for `O=C(Nc1ccc(CCS(=O)(=O)/C=C/c2ccc(O)c(O)c2)cc1)c1cc(F)cc(F)c1` are 414 µM and 33%.

With `O=C(Nc1ccc(CCS(=O)(=O)/C=C/c2ccc(O)c(O)c2)cc1)C12CC3CC(CC(C3)C1)C2`, the CC50 at 48 h in series [2] was 786 µM. Also, the inhibition in series [1] worked out at 21.6%.

The term inhibition denotes the share of the control response that was lost under treatment. A word on the CC50: it is the concentration giving 50% cytotoxicity. Broadly, the Kd is the constant that tells how readily two partners part at equilibrium.
